Screens deposited in PubChem BioAssay by The Scripps Research Institute Molecular Screening Center.
Tn7 DDE FP = inhibitors of Tn7 peptide binding to human fibrin DD(E) | FP displacement of FITC-Tn7 peptide from fibrin DD(E); 0% = median of compound wells per plate | P02675 | 0.13% of 370,000 active | inhibition, % at 8.3 µM | AID 720508;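 active means inhibition above the mean of compounds falling within the control limits plus 3 SD of them, cut at about 14% in these data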;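 further: 0% = plate median of compound wells and 100% = 10 µM Aha-Tn7 peptide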
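Test system – human fibrin DD(E) · Times – 10 min preincubation, 3 h with tracer, room temperature · Detection – fluorescence polarization of the labelled Tn7 tracer · Measure – percent inhibition normalized to high-control wells · Benchmarks – high control wells with 10 µM unlabelled Aha-Tn7 peptide (full inhibition) · Repeats – singlicate testing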
PLC-beta3 inh = blocks human PLC-beta3 enzyme activity; Q01970; Purified PLC-beta3, fluorogenic substrate, fluorescence; inhibition, % at 12.2 µM; 0.18% of 370,000 active; in the data active means inhibition above about 11%;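 further: 0% = median of compound wells on plate and 100% = full blocker control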
Target sequence (Q01970 whole entry, looked up): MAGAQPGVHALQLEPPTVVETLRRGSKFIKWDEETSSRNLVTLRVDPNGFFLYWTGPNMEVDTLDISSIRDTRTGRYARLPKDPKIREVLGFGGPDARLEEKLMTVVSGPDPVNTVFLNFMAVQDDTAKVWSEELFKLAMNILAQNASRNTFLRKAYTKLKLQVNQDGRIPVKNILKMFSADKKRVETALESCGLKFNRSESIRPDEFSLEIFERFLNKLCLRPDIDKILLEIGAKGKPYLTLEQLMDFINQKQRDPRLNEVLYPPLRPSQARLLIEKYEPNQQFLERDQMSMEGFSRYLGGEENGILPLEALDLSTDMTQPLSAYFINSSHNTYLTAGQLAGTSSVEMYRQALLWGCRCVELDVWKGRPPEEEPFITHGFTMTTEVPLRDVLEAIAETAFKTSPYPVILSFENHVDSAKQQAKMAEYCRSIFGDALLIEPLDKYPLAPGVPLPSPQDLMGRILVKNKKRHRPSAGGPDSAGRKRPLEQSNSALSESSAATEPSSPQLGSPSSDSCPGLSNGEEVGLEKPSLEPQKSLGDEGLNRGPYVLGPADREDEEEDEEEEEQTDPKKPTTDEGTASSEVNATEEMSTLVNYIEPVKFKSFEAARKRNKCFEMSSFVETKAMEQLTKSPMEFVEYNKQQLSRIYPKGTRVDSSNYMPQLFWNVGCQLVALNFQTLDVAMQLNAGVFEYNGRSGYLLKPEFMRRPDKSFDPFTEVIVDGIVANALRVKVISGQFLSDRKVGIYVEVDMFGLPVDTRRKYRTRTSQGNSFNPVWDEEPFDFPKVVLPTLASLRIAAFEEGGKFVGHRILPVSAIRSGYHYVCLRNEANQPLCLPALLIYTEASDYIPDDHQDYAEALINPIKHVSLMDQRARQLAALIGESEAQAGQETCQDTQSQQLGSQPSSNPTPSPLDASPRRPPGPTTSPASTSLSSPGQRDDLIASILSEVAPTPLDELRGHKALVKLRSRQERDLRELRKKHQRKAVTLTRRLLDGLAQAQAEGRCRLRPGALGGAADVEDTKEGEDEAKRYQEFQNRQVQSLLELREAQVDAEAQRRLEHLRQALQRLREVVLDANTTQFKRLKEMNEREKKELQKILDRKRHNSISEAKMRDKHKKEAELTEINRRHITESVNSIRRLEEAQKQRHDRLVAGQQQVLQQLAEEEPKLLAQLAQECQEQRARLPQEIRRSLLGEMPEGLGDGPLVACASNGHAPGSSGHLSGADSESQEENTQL
PLC-gamma1 inh = inhibitors of human phospholipase C gamma1. purified PLC-gamma1, fluorogenic substrate, fluorescence. AID 720700. P19174. inhibition, % at 12.2 µM. 0.84% of 370,000 active; in the data active means inhibition above about 9.5%
ADAM17 inh = inhibits human ADAM17 | recombinant ADAM17, EDANS/DABCYL FRET peptide cleavage | P78536 | inhibition, % at 6.95 µM | 0.83% of 370,000 active | AID 720648;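 active means inhibition above the mean of compounds lying between control limits plus 3 SD, set per campaign, cut at about 8.5% in these data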;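 further: 0% = DMSO-only wells as the low control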
ADAM10 inh = ADAM10 inhibition, QFRET primary screen; O14672; recombinant ADAM10, EDANS/DABCYL FRET peptide cleavage, 3 h; inhibition, % at 7 µM; 0.62% of 370,000 active;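 active means inhibition above a per-campaign cutoff equal to the mean of compounds falling between control-based bounds plus 3 SD, cut at about 20% in these data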;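 further: 0% = DMSO wells while the 100% control is not disclosed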
DDE Tn6 FP inh = inhibitors of Tn6 peptide binding to human fibrin DD(E); inhibition, % at 8.3 µM; Fibrin DD(E) TRITC-Tn6 fluorescence polarization displacement; 0.21% of 370,000 active; AID 720509; P02675;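 active means inhibition above a per-campaign cutoff: mean of compounds within control limits plus 3 SD, cut at about 15% in these data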;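 further: 0% = median of all compound wells on the plate and 100% = blocking peptide control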
DDE Tn6 FP ctr = DD(E)-Tn6 binding inhibition, counter-screen; inhibition, % at 8.3 µM; 2% of 680 active; AID 720621; Fibrin DD(E), TRITC-Tn6 fluorescence polarization displacement; 0% = median of compound wells, not DMSO; shares compounds with DDE Tn6 FP inh;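 active means inhibition above the mean of test compounds lying between the control limits plus 3 SD of those, cut at about 14% in these data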;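 further: 0% = median of compound wells and 100% = wells with Aha-Tn7 blocking peptide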
DDE Tn6 confirm = DD(E)-Tn6 binding inhibition, FP confirmation; 10% of 680 active; FP displacement of TRITC-Tn6 peptide from DD(E); 0% = per-plate median of test wells; AID 720631; shares compounds with DDE Tn6 FP inh; inhibition, % at 8.3 µM;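 active means inhibition above the mean of compounds lying within the control limits plus 3 SD, cut at about 16% in these data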;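 further: 100% = high control wells holding a competing inhibitor peptide at 10 µM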
Numbers without * were called inactive; i = inactive; . = no result shown; ! = repeats disagree. Hits are enriched below; roughly 2.3% of the tested compounds scored in any of these assays.

SMILES | Tn7 DDE FP | PLC-beta3 inh | PLC-gamma1 inh | ADAM17 inh | ADAM10 inh | DDE Tn6 FP inh | DDE Tn6 FP ctr | DDE Tn6 confirm
O=C(c1ccncc1F)N1CCC(n2nnc3ncccc32)CC1 | 0 | 4 | 2 | 4 | 2 | -4 | . | .
CCCCC[C@@H](O)c1cc2ccccc2c(=O)o1 | 4 | -1 | 0 | -1 | 2 | 16* | 0 | -3
C[C@H](NS(=O)(=O)c1ccc([N+](=O)[O-])cc1)C(=O)NCCNC(=O)[C@@H](C)NS(=O)(=O)c1ccc([N+](=O)[O-])cc1 | 1 | -2 | 0 | -6 | -9 | 8 | . | .
CC1CCN(C(=S)NC(=O)c2ccccc2)CC1 | -1 | 3 | 4 | 0 | 1 | 4 | . | .
Cc1nn(-c2ccccc2)c2sc(C(=O)NCc3ccc(F)cc3)cc12 | 4 | -3 | -5 | 6 | -14 | 32* | 0 | -14
O=C(NCCS(=O)(=O)N1CCN(c2ccccc2F)CC1)c1cccs1 | 9 | -7 | 1 | -1 | -3 | 17* | 6 | -4
CCCCN(C(=O)c1ccc(Cl)c(S(=O)(=O)N2CCOCC2)c1)c1c(N)n(CCC)c(=O)[nH]c1=O | 2 | -2 | 1 | -17 | 3 | 17* | 0 | 0
Cc1cccc(NC(=O)NCc2ccc3c(c2)cc(C)n3C)c1 | -5 | -15 | -9 | 5 | -11 | 46* | 0 | 9
COC(=O)[C@]12C[C@H](CC(=O)NCc3ccc(OC)c(OC)c3)C(=O)N(Cc3ccco3)C1=C[C@H](C(C)C)O[C@@H]2C1CC1 | -8 | 2 | 1 | 1 | -10 | -6 | . | .
O=c1[nH]nc(CNc2ccc(O)cc2)c2ccccc12 | 0 | -52 | -43 | -10 | -41 | 16* | -7 | -3
CCCCCC[C@H](CN(CCCC)S(C)(=O)=O)c1ccccc1 | 3 | 3 | 0 | 0 | 3 | 2 | . | .
CCc1cc(C(=O)NNC(=O)CCN2CCN(c3ccccc3)CC2)sc1C | 3 | -7 | 1 | -3 | 9 | 2 | . | .
COc1ccc(C2(C)NC(=O)N(CC(=O)NC(C)c3ccc(CC(C)C)cc3)C2=O)cc1 (centres undefined) | 2 | -3 | 0 | 2 | -4 | 19* | 9 | 0
Cc1cccc(Cn2cc(COC(=O)NCC(C)C)nn2)c1 | -2 | -1 | 4 | 2 | 2 | 4 | . | .
CCN1C(=O)CC(N2CCN(CC(=O)NC(C)C)CC2)C1=O (centres undefined) | -2 | 3 | 8 | 0 | 6 | 16* | 1 | -2
CCCc1cc(=O)[nH]c(SCC(=O)Nc2nc(-c3ccccc3)cs2)n1 | 0 | -4 | -1 | 3 | -4 | 2 | . | .
O=C(O)c1ccc(S(=O)(=O)c2ccc3c(c2)C(=O)N(c2ccc(O)cc2)C3=O)cc1 | 0 | -18 | -7 | -7 | -8 | 48* | 2 | 1
CC(C)N(Cc1cn(Cc2ccccc2)nn1)S(=O)(=O)c1ccc(F)cc1Br | -2 | 1 | 2 | 3 | 7 | 1 | . | .
Cc1cc(Cl)ccc1NC(=S)NCc1ccccc1 | -8 | 2 | 1 | -2 | 1 | -8 | . | .
CCCCC1CC(CSc2ncn[nH]2)OC1=O (centres undefined) | 6 | -2 | -1 | -6 | 4 | 72* | -1 | -7
C=CCOC/C=C/C#CCN(Cc1ccc(OC)cc1OC)C(=O)Nc1ccccc1 | -1 | 1 | 1 | 5 | 9 | 2 | . | .
COc1ccccc1NC(=O)/C=C/c1ccc(OC)c(S(=O)(=O)N2CCOCC2)c1 | 9 | -4 | -4 | -2 | 1 | 17* | 3 | -2
Cc1cc(C)c2c(N)c(C(=O)Nc3ccccc3Cl)sc2n1 | 6 | -261 | -191 | -28 | -117 | 18* | -5 | -6
C/C(=C\C(=O)c1cccnc1)Nc1ccc(O)cc1 | 11 | -35 | -26 | -9 | -26 | 44* | 6 | -2
